Assay results: ChEMBL document CHEMBL1287734, “Synthesis, molecular modeling and biological evaluation of guanidine derivatives as novel antitubulin agents” (Bioorg Med Chem, 2010)
Calls of active or inactive are those of the source. The rule behind the calls is not given here.

Legend:
[1] = test system: MCF7; experiment: Antiproliferative activity against human MCF7 cells after 48 hrs by MTT assay; format: functional, cell-based; conditions: MCF7, 48 h
Summary of the method: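 After 24 h at 37 °C, 5% CO₂, compounds were added at preset concentrations for 48 h. MTT (2.5 mg/mL in PBS) was then added for 4 h, followed by 10% SDS–5% isobutyl alcohol–0.01 M HCl overnight at 37 °C. OD read at 570 nm. Triplicate wells per concentration; each assay run at least three times.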

[2] = Inhibition of bovine brain tubulin polymerization by turbidimetric analysis; parameters: species or system Bos taurus
Summary of the method: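 Purified bovine brain tubulin (10 µM) preincubated with varying compound concentrations in glutamate buffer at 30 °C, then cooled to 0 °C. GTP added, mixtures warmed to 30 °C in cuvettes, and assembly followed by turbidity.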

[3] = test system: MCF7; experiment: Cell cycle arrest in human MCF7 cells assessed as accumulation at sub-G1 phase after 24 hrs by flow cytometry relative to control; format: functional
Summary of the method: (§1)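 Cells treated at 50 nM or 500 nM for 24 h, collected and fixed overnight in 70% ethanol at −20 °C. After two PBS washes, RNase A (0.5 mg/mL) and propidium iodide (2.5 µg/mL) were added for 30 min. DNA content was measured by flow cytometry and the percentage of cells in each cycle phase was determined.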

[4] = test system: MCF7; experiment: Cell cycle arrest in human MCF7 cells assessed as accumulation at G1 phase after 24 hrs by flow cytometry relative to control; format: functional; summary of the method: as §1
[5] = test system: MCF7; experiment: Cell cycle arrest in human MCF7 cells assessed as accumulation at S phase after 24 hrs by flow cytometry relative to control; format: functional; summary of the method: as §1
[6] = test system: MCF7; experiment: Cell cycle arrest in human MCF7 cells assessed as accumulation at G2/M phase after 24 hrs by flow cytometry relative to control; format: functional; summary of the method: as §1
[7] = test system: MCF7; experiment: Cell cycle arrest in human MCF7 cells assessed as accumulation at sub-G1 phase at 50 nM after 24 hrs by flow cytometry relative to control; format: functional; summary of the method: as §1
[8] = test system: MCF7; experiment: Cell cycle arrest in human MCF7 cells assessed as accumulation at G2/M phase after 24 hrs by flow cytometry; format: functional, cell-based; summary of the method: as §1
[9] = test system: MCF7; experiment: Cell cycle arrest in human MCF7 cells assessed as accumulation at G2/M phase at 50 nM after 24 hrs by flow cytometry relative to control; format: functional; summary of the method: as §1
[10] = test system: MCF7; experiment: Induction of apoptosis in human MCF7 cells assessed as morphological changes at 1 uM after 24 hrs using DAPI staining by fluorescence microscopic analysis; format: functional, cell-based
Summary of the method: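 Cells cultured on 6-well plates and treated at 0 or 1.0 µM for 24 h. Fixed in ice-cold 4% paraformaldehyde for 20 min, then permeabilized in 0.1% sodium citrate/0.1% Triton X-100 for 2 min at 4 °C. Stained with DAPI (300 nM) and examined by fluorescence microscopy for nuclear morphology.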

[11] = test system: MCF7; experiment: Cell cycle arrest in human MCF7 cells assessed as accumulation at G1 phase at 500 nM after 24 hrs by flow cytometry relative to control; format: functional; summary of the method: as §1
[12] = test system: MCF7; experiment: Cell cycle arrest in human MCF7 cells assessed as accumulation at G2/M phase at 500 nM after 24 hrs by flow cytometry relative to control; format: functional; summary of the method: as §1
[13] = test system: MCF7; experiment: Cell cycle arrest in human MCF7 cells assessed as accumulation at S phase at 50 nM after 24 hrs by flow cytometry relative to control; format: functional; summary of the method: as §1
[14] = test system: MCF7; experiment: Cell cycle arrest in human MCF7 cells assessed as accumulation at G1 phase at 50 nM after 24 hrs by flow cytometry relative to control; format: functional; summary of the method: as §1
[15] = test system: MCF7; experiment: Cell cycle arrest in human MCF7 cells assessed as accumulation at sub-G1 phase at 500 nM after 24 hrs by flow cytometry relative to control; format: functional; summary of the method: as §1
[16] = test system: MCF7; experiment: Cell cycle arrest in human MCF7 cells assessed as accumulation at S phase at 500 nM after 24 hrs by flow cytometry relative to control; format: functional; summary of the method: as §1

Row | Structure (SMILES) | IC50 [1] [µM] | IC50 [2] [µM] | further results
1 | N=C(N)N/N=C(/C=C/c1cccc([N+](=O)[O-])c1)c1ccccc1 | 6.5 | 85 | –
2 | N=C(N)N/N=C(/C=C/c1ccccc1)c1ccc(Cl)c(Cl)c1 | 1.9 | 24 | –
3 | COc1cc2c(c(OC)c1OC)-c1ccc(OC)c(=O)cc1[C@@H](NC(C)=O)CC2 [COLCHICINE] | – | – | Activity [3]: 14.58%; Activity [4]: 8.58%; Activity [5]: 8.16%; Activity [6]: 43.11%
4 | Cc1ccc(C(/C=C/c2ccccc2)=N\NC(=N)N)cc1 | 14 | 150 | –
5 | COc1ccccc1/C=C/C(=N/NC(=N)N)c1ccccc1 | 7.2 | 84 | –
6 | COc1ccc(/C=C\c2cc(OC)c(OC)c(OC)c2)cc1O [COMBRETASTATIN A4] | – | 2.2 | –
7 | N=C(N)N/N=C(/C=C/c1ccccc1)c1ccc(Br)cc1 | 0.09 | 8.4 | Activity [7]: 2.63%; Activity [8]: Dose-dependent effect; Activity [9]: 23.38%; Activity [10]: Active; Activity [11]: 1.5%; Activity [12]: 54.12%; Activity [13]: 14.54%; Activity [14]: 48.76%; Activity [15]: 4.52%; Activity [16]: 3.14%
8 | N=C(N)N/N=C(/C=C/c1ccccc1)c1ccc(Cl)cc1 | 0.35 | 15 | –
9 | N=C(N)N/N=C(/C=C/c1cccc(F)c1)c1ccccc1 | 16 | 150 | –
10 | COc1cccc(/C=C/C(=N/NC(=N)N)c2ccccc2)c1 | 13 | 130 | –

Further lines, with some results ahead:

Row | IC50 [1] [µM] | IC50 [2] [µM] | Structure (SMILES) | further results
11 | 0.8 | 12 | N=C(N)N/N=C(/C=C/c1ccc(-c2ccccc2)cc1)c1ccccc1 | –
12 | 1.2 | 16 | N=C(N)N/N=C(/C=C/c1ccc(OCc2ccccc2)cc1)c1ccccc1 | –
13 | 2.5 | 28 | N=C(N)N/N=C(/C=C/c1ccc(F)cc1)c1ccccc1 | –
14 | 17 | 140 | N=C(N)N/N=C(/C=C/c1ccccc1)c1ccccc1 | –
15 | 0.7 | 14 | N=C(N)N/N=C(/C=C/c1ccc(Cl)cc1)c1ccccc1 | –
16 | 3.9 | 42 | N=C(N)N/N=C(/C=C/c1ccccc1F)c1ccccc1 | –
17 | 1.6 | 18 | N=C(N)N/N=C(/C=C/c1cccc2ccccc12)c1ccccc1 | –
18 | 4.2 | 52 | N=C(N)N/N=C(/C=C/c1ccccc1Br)c1ccccc1 | –
19 | 16 | 170 | Cc1ccc(/C=C/C(=N/NC(=N)N)c2ccccc2)cc1 | –
20 | 0.25 | 10 | N=C(N)N/N=C(/C=C/c1ccc(Br)cc1)c1ccccc1 | –
21 | 14 | 140 | COc1ccc(/C=C/C(=N/NC(=N)N)c2ccccc2)cc1 | –
22 | 13 | 130 | COc1ccc(C(/C=C/c2ccccc2)=N\NC(=N)N)cc1 | –
23 | 4.2 | 55 | N=C(N)N/N=C(/C=C/c1ccccc1Cl)c1ccccc1 | –
